The source made the active and inactive calls. The calls are words filed in the database; no cut-off is given here.
Experiments:
Type in all cases: cell-based
[1] = target: T1, Perforin-1 (Homo sapiens) (UniProt P14222); assay: Inhibition of perforin released from human KHYG-1 NK cells assessed as inhibition of perforin-mediated lysis of human K562 cells at 20 uM by [51Cr] release assay in absence of serum
T1 sequence (whole entry): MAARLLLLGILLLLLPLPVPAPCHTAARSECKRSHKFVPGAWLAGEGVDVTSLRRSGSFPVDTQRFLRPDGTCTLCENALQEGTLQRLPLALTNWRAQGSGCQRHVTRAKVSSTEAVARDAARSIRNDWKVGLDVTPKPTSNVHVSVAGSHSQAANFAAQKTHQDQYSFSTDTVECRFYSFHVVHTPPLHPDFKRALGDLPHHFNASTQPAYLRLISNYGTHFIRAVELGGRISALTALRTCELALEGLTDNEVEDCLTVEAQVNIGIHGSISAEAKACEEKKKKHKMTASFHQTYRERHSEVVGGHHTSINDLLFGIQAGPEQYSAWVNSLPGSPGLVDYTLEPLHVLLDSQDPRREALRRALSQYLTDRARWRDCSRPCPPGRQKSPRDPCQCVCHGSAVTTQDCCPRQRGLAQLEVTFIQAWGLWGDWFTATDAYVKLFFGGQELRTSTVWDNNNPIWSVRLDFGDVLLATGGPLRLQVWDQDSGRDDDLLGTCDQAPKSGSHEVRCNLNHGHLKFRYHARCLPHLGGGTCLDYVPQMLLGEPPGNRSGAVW
Procedure, shortened: (§1)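 KHYG-1 cells (4 × 10⁵/mL, RPMI + 0.1% BSA) received either BSA medium or 10% mouse serum final, then compound at 20 µM for 20 min at rt. K562 cells labelled with 75 µCi ⁵¹Cr (90 min, 37 °C) and washed were added at E:T 2:1 for 4 h at 37 °C. ⁵¹Cr release was gamma-counted. Specific lysis used spontaneous/maximum release, and inhibition was taken vs untreated control. Triplicate wells; ≥3 determinations.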

[2] = target: T1, Perforin-1 (Homo sapiens); assay: Inhibition of perforin released from human KHYG-1 NK cells assessed as inhibition of perforin-mediated lysis of human K562 cells at 20 uM by [51Cr] release assay in presence of 10% mouse serum; procedure, shortened: as §1
[3] = Cytotoxicity against human KHYG-1 NK cells assessed as cell viability at 20 uM after 18 to 24 hrs by trypan blue assay; details: read-out: Activity
Procedure, shortened: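 KHYG-1 NK cells were suspended at 4 × 10⁵ cells/mL in RPMI + 0.1% BSA and treated with compound at rt for 20 min. Instead of target cells, RPMI + 0.1% BSA was added, followed by 4 h at 37 °C. Cells were washed ×3 and kept in complete medium for 18–24 h at 37 °C. Trypan blue viable/total counts gave % viability vs a DMSO control. Values are the mean of ≥3 determinations.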

[4] = target: Pneumolysin (Streptococcus pneumoniae serotype 4 (strain ATCC BAA-334 / TIGR4)) (UniProt P0C2J9); assay: Inhibition of Streptococcus pneumoniae pneumolysin-mediated lysis of Jurkat cells assessed as [51Cr] release at 20 uM […] for 30 mins followed by incubation with [51Cr]-labeled Jurkat cells by gamma counting
Chain of Pneumolysin (Streptococcus pneumoniae serotype 4 (strain ATCC BAA-334 / TIGR4)) (P0C2J9 whole entry): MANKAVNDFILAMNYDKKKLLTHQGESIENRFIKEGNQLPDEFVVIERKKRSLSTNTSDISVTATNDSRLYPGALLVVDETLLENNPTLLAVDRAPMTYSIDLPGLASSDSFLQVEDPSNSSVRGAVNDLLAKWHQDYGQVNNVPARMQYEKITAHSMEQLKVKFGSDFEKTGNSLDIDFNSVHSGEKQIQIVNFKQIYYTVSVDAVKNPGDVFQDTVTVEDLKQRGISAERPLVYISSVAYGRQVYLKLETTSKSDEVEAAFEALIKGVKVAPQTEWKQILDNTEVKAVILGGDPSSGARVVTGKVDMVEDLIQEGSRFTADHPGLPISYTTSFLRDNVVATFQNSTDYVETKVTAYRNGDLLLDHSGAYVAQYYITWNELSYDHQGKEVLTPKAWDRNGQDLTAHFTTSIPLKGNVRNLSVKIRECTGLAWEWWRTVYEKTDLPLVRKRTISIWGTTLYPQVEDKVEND
Procedure, shortened: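 Single 20 µM concentration, preincubated 30 min with pneumolysin in place of perforin, with DMSO as negative control. Jurkat cells were labelled 1 h with 100 µCi ⁵¹Cr, washed three times, and resuspended at 1 × 10⁵ cells/mL in RPMI with 0.1% BSA. Labelled cells were then added for 4 h at 37 °C, and supernatant radioactivity was gamma-counted.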

[5] = target: T1, Perforin-1 (Homo sapiens); assay: Inhibition of recombinant perforin-mediated lysis of Jurkat cells assessed as [51Cr] release at 20 uM preincubated with perforin for 30 mins followed by incubation with [51Cr]-labeled Jurkat cells by gamma counting
Procedure, shortened: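 Compound at 20 µM was preincubated with recombinant perforin for 30 min, with DMSO as negative control. Jurkat cells were labelled with 100 µCi ⁵¹Cr for 1 h, washed ×3 and used at 1 × 10⁵/mL in RPMI + 0.1% BSA. They were added and incubated for 4 h at 37 °C. Supernatant radioactivity was measured by gamma counting. Triplicate points.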

| Compound | inhibition [1] | inhibition [2] | viability at 20 µM [3] | inhibition [4] | inhibition [5] |
| --- | --- | --- | --- | --- | --- |
| O=C1NC(=S)N/C1=C/c1ccc(-c2ccc3c(c2)COC3=O)s1 | 53% | 38.9% | 88% | – | – |
| O=C1NC(=S)N/C1=C/c1cc2ccc(-c3ccc4c(c3)COC4=O)cc2[nH]1 | 100% | 100% | 10% | – | – |
| O=C1NC(=S)N/C1=C/c1cnc(-c2ccc3c(c2)COC3=O)s1 | 45% | 27% | 68% | – | – |
| O=C1NC(=S)N/C1=C/c1csc(-c2ccc3c(c2)COC3=O)n1 | 11% | 2% | 25% | – | – |
| O=C1NC(=S)N/C1=C/c1cc2cc(-c3ccc4c(c3)COC4=O)ccc2o1 | 61% | 35% | 29.9% | – | – |
| O=C1NC(=S)N/C1=C/c1ccc(-c2ccc3c(c2)COC3=O)cn1 | 37% | 20% | 92% | – | – |
| O=C1NC(=S)N/C1=C/c1ccc2ccc(-c3ccc4c(c3)COC4=O)cc2n1 | 52% | 38% | 59% | – | – |
| O=C1NC(=S)N/C1=C/c1cc(-c2ccc3c(c2)COC3=O)cs1 | 49% | 42% | 55% | – | – |
| O=C1NC(=S)NC(=O)C1=Cc1ccc(-c2ccc3c(c2)COC3=O)s1 | 91% | 73% | 38% | – | – |
| O=C1NC(=S)N/C1=C/c1cc2ccc(-c3ccc4c(c3)COC4=O)cc2s1 | 46% | 25% | 19.7% | – | – |
| O=C1NC(=S)N/C1=C/c1cc2cc(-c3ccc4c(c3)COC4=O)ccc2s1 | 51% | 17% | 27% | – | – |
| O=C1NC(=S)N/C1=C/c1cc(-c2ccc3c(c2)COC3=O)no1 | 41% | 23% | 63% | – | – |
| Cc1cc2c(c(=S)[nH]1)C(=O)OC2=Cc1csc2ccccc12 | 41% | 10.3% | 77% | – | – |
| O=C1NC(=S)N/C1=C/c1ccc(-c2ccc3c(c2)COC3=O)cc1 | 28% | 30% | 59% | – | – |
| O=C1NC(=S)N/C1=C/c1ccc2cc(-c3ccc4c(c3)COC4=O)ccc2n1 | 60% | 35% | 48.5% | – | – |
| O=C1NC(=S)N/C1=C/c1cc(-c2ccc3c(c2)COC3=O)ns1 | 45% | 26% | 57% | – | – |
| O=C1NC(=O)/C(=C\c2ccc(-c3ccc4c(c3)COC4=O)s2)N1 | 54% | 64% | 91.5% | – | – |
| O=C1NC(=S)N/C1=C/c1nc(-c2ccc3c(c2)COC3=O)cs1 | 30% | 13% | 91% | – | – |
| O=C1NC(=S)N/C1=C/c1ccc(-c2ccc3c(c2)COC3=O)o1 | 74% | 23% | 66% | inactive | Active |
| O=C1NC(=O)/C(=C\c2ccc(-c3ccc4c(c3)COC4=O)s2)S1 | 36% | 12% | 19% | – | – |
| O=C1NC(=S)N/C1=C/c1cc2cc(-c3ccc4c(c3)COC4=O)ccc2[nH]1 | 91% | 83% | 23.2% | – | – |
| O=C1NC(=O)C(=Cc2ccc(-c3ccc4c(c3)COC4=O)s2)C(=O)N1 | 52% | 10% | 77.6% | – | – |

From ChEMBL document CHEMBL1933048, “Inhibition of the pore-forming protein perforin by a series of aryl-substituted isobenzofuran-1(3H)-ones” (Bioorg Med Chem, 2012)
